Data taken from ChEMBL document CHEMBL3124801, “Structure-based optimization of tyrosine kinase inhibitor CLM3. Design, synthesis, functional evaluation, and molecular modeling studies” (J Med Chem, 2014).

Columns and labels:
HUVEC = assay: Antiproliferative activity against HUVEC after 72 hrs by cell counter; details: Homo sapiens
TT [1] = assay: Antiproliferative activity against human TT cells after 72 hrs by cell counter
[2] = Antiproliferative activity against HNDF after 72 hrs by cell counter; details: Homo sapiens
[3] = biological target: Proto-oncogene tyrosine-protein kinase receptor Ret (Homo sapiens) (UniProt P07949); assay: Inhibition of recombinant human RET at 100 uM incubated for 5 mins with substrate prior to protein addition by fluorescence assay relative to control
Procedure, shortened: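 Human recombinant RET was assayed with Omnia Tyr peptide 7 substrate at 30 °C, from 1 mM ATP and 1 mM DTT stocks, with DMSO ≤1% final. Mix plus inhibitor was preincubated 5 min before kinase was added to start the reaction. Fluorescence (ex 360/em 485 nm) was followed over time, and activity was taken from a linear fit of intensity versus time. Compounds were screened at 100 μM.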

[4] = Antiproliferative activity against HMVEC-d cells after 72 hrs; details: Homo sapiens
TT [5] = assay: Antiproliferative activity against human TT cells
8305C = assay: cells; details: Homo sapiens, 72 h

Proto-oncogene tyrosine-protein kinase receptor Ret (Homo sapiens), sequence (P07949 whole entry): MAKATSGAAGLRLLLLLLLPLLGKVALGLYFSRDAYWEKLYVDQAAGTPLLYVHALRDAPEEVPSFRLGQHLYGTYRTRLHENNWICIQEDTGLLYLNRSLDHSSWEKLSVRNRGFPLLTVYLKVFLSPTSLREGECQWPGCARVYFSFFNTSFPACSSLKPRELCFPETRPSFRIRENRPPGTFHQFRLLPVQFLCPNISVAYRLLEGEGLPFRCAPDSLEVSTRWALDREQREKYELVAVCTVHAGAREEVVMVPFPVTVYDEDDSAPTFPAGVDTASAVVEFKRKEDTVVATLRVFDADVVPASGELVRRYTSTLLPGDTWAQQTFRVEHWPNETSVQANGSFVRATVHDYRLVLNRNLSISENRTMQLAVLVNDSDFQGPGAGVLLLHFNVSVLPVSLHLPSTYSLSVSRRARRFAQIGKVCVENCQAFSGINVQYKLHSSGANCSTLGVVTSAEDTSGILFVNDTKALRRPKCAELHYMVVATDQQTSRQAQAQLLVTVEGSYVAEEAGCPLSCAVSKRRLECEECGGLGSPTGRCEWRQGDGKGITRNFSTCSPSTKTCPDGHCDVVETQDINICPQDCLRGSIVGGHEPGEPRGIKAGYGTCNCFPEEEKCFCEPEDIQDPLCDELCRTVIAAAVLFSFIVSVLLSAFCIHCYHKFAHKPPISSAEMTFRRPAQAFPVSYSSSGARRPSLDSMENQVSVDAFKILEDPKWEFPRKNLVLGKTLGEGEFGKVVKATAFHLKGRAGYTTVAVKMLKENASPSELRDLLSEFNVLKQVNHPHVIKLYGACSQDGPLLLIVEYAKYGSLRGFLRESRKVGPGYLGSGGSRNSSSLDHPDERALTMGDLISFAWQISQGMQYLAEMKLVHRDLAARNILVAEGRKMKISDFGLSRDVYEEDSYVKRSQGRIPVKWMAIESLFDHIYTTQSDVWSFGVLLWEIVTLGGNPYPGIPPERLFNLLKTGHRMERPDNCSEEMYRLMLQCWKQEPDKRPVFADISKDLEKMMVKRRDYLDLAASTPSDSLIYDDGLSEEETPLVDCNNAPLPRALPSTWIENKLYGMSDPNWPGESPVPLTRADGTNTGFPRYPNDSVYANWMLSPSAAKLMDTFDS

inhibition [3] [%] | Compound | IC50 (HUVEC) [µM] | IC50 (TT [1]) [µM] | further results
 | O=C(Nc1cccc(CNc2ncnc3c2cnn3CCc2ccccc2)c1)c1ccc([N+](=O)[O-])cc1 | 16.6 | 6.13 | IC50 [2]: 22 µM
 | O=C(Nc1ccccc1)Nc1cccc(CNc2ncnc3c2cnn3CCc2ccccc2)c1 | 13.4 | 8.42 | 
37 | O=C(Nc1ccc([N+](=O)[O-])cc1)Nc1cccc(CNc2ncnc3c2cnn3CCc2ccccc2)c1 |  |  | 
 | O=C(Nc1cccc(CNc2ncnc3c2cnn3CCc2ccccc2)c1)c1ccccc1 | 15.3 | 13.8 | 
 | O=S(=O)(Cc1ccccc1)Nc1cccc(CNc2ncnc3c2cnn3CCc2ccccc2)c1 | 50.7 | 5.97 | IC50 [2]: 23.6 µM
 | O=C(Nc1cccc(CNc2ncnc3c2cnn3CCc2ccccc2)c1)c1ccc(F)cc1 | 15.9 | 13.6 | 
48 | C[C@@H](Nc1ncnc2c1cnn2CCc1ccccc1)c1ccccc1 |  |  | IC50 [4]: 0.0004 µM; IC50 (TT [5]): 26.9 µM; IC50 (8305C): 9.2 µM
57 | O=[N+]([O-])c1ccc(S(=O)(=O)Nc2cccc(CNc3ncnc4c3cnn4CCc3ccccc3)c2)cc1 |  |  | 
8 | COc1ccc(S(=O)(=O)Nc2cccc(CNc3ncnc4c3cnn4CCc3ccccc3)c2)cc1OC |  |  | 
 | O=C(Nc1ccc(Br)cc1)Nc1cccc(CNc2ncnc3c2cnn3CCc2ccccc2)c1 | 18.6 | 9.86 | 
 | O=C(Nc1cccc(CNc2ncnc3c2cnn3CCc2ccccc2)c1)c1ccc(Br)cc1 | 9.83 | 13.5 | 
 | O=S(=O)(Nc1cccc(CNc2ncnc3c2cnn3CCc2ccccc2)c1)c1ccccc1 | 22.6 | 8.08 | 
